Columns and labels:
Assay type in all cases: cell-based
[1] = molecular target: Nuclear receptor subfamily 4 group A member 3 (Homo sapiens) (UniProt Q92570); test: Modulation of full length human NOR1 expressed in SK-N-BE(2) cells co-transfected with luciferase reporter plasmid harboring NurRE response element assessed as increase in luciferase activity incubated for 18 by luciferase reporter gene assay; conditions: SKNBE2, filed as modulator, time 18.0 hrs
In short: (§1)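 Cells seeded at 1.5 million per 10-cm dish. Next day they were transfected (Lipofectamine 2000) with full-length Nur77 or NOR-1 expression plasmid, either alone (2 μg) or 1 μg plus full-length RXRα (1 μg), and 3xNBRE- or 3xNurRE-luciferase reporter (6 μg), 18 h. Cells replated at 10,000/well, 4 h, then ligand dose response added in quadruplicate for 18 h. Luciferase luminescence read.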

[2] = molecular target: Nuclear receptor subfamily 4 group A member 3 (Homo sapiens) (UniProt Q92570); test: Modulation of full length human NOR1 expressed in PC12 cells co-transfected with luciferase reporter plasmid harboring NBRE response element assessed as increase in luciferase activity incubated for 18 by luciferase reporter gene assay; conditions: PC-12, filed as modulator, time 18.0 hrs
In short: (§2)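 Full-length NOR-1 plasmid was transfected via Lipofectamine 2000, either alone (2 μg) or at 1 μg with full-length RXRα (1 μg). It was paired with a 3xNBRE or 3xNurRE luciferase reporter (6 μg), 8 μg total DNA, for 18 h. Cells were replated at 10,000/well for 4 h, then given a full ligand dose response or vehicle in quadruplicate for 18 h. Luciferase was read; no EC50/IC50 was fitted.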

[3] = molecular target: Nuclear receptor subfamily 4 group A member 2 (Homo sapiens) (UniProt P43354); test: Modulation of full length human Nurr1 expressed in SKNBE(2) cells co-transfected with luciferase reporter plasmid harboring NurRE response element assessed as increase in luciferase activity incubated for 18 hrs by luciferase reporter-gene assay; conditions: SKNBE2, filed as modulator
In short: (§3)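 Transfection of SK-N-BE(2)-C cells (1:1 EMEM/F12, 10% FBS, 37°C, 5% CO2) used full-length Nurr1 alone (2 μg, no RXRα) with 3xNBRE- or 3xNurRE-luciferase reporter (6 μg) for 18 h. Cells were replated at 10,000/well for 4 h, then exposed to ligand or vehicle in quadruplicate for 18 h. Luminescence was expressed as fold over vehicle, as mean ± s.e.m. (n=4) from 2 independent experiments, one-way ANOVA against vehicle.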

[4] = molecular target: Nuclear receptor subfamily 4 group A member 3 (Homo sapiens) (UniProt Q92570); test: Modulation of full length human NOR1 expressed in PC12 cells co-transfected with RXRalpha and luciferase reporter plasmid harboring NBRE response element assessed as increase in luciferase activity incubated for 18 by luciferase reporter gene assay; conditions: PC-12, filed as modulator, time 18.0 hrs; in short: as §2
[5] = molecular target: Nuclear receptor subfamily 4 group A member 2 (Homo sapiens) (UniProt P43354); test: Modulation of full length human Nurr1 expressed in PC12 cells co-transfected with luciferase reporter plasmid harboring NurRE response element assessed as increase in luciferase activity incubated for 18 hrs by luciferase reporter-gene assay; conditions: PC-12, filed as modulator
In short: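 Here PC12 cells (FK-12 medium, 15% horse serum, 2.5% FBS, 37°C, 5% CO2) received full-length Nurr1 (2 μg) without RXRα, plus 3xNBRE- or 3xNurRE-luciferase reporter (6 μg), for 18 h. Cells were replated at 10,000/well for 4 h, then treated with ligand or vehicle in quadruplicate for 18 h. Luciferase luminescence was normalized to vehicle-treated cells. Results are mean ± s.e.m. (n=4) from 2 independent experiments, with one-way ANOVA against vehicle.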

[6] = molecular target: Nuclear receptor subfamily 4immunitygroup A member 1 (Homo sapiens) (UniProt P22736); test: Modulation of full length human Nur77 expressed in PC12 cells co-transfected with RXRalpha and luciferase reporter plasmid harboring NurRE response element assessed as increase in luciferase activity incubated for 18 by luciferase reporter gene assay; conditions: PC-12, filed as modulator, time 18.0 hrs; in short: as §1
[7] = molecular target: Nuclear receptor subfamily 4 group A member 2 (Homo sapiens) (UniProt P43354); test: Modulation of full length human Nurr1 expressed in SKNBE(2) cells co-transfected with luciferase reporter plasmid harboring NBRE response element assessed as increase in luciferase activity incubated for 18 hrs by luciferase reporter-gene assay; conditions: SKNBE2, filed as modulator; in short: as §3
[8] = molecular target: Nuclear receptor subfamily 4 group A member 3 (Homo sapiens) (UniProt Q92570); test: Modulation of full length human NOR1 expressed in HEK293T cells co-transfected with RXRalpha luciferase reporter plasmid harboring NBRE response element assessed as increase in luciferase activity incubated for 18 hrs by luciferase reporter gene assay; conditions: filed as modulator; in short: as §2
[9] = molecular target: Nuclear receptor subfamily 4 group A member 3 (Homo sapiens) (UniProt Q92570); test: Modulation of full length human NOR1 expressed in SK-N-BE(2) cells co-transfected with RXRalpha and luciferase reporter plasmid harboring NurRE response element assessed as increase in luciferase activity incubated for 18 by luciferase reporter gene assay; conditions: SKNBE2, filed as modulator, time 18.0 hrs; in short: as §1
[10] = molecular target: Nuclear receptor subfamily 4 group A member 2 (Homo sapiens) (UniProt P43354); test: Modulation of full length human Nurr1 expressed in HEK293T cells co-transfected with RXRalpha and luciferase reporter plasmid harboring NurRE response element assessed as increase in luciferase activity incubated for 18 hrs by luciferase reporter-gene assay; conditions: filed as modulator
In short: (§4)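 Full-length Nurr1 plasmid, alone (2 μg) or 1 μg plus full-length RXRα (1 μg), cotransfected with 3xNBRE- or 3xNurRE-luciferase reporter (6 μg) using Lipofectamine 2000, 18 h. Cells replated at 10,000/well for 4 h. Four ligand concentrations, or vehicle (water, ethanol or DMSO), added in quadruplicate for 18 h. Luciferase read. Fold change vs vehicle, mean ± s.e.m., one-way ANOVA vs vehicle.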

[11] = molecular target: Nuclear receptor subfamily 4 group A member 2 (Homo sapiens) (UniProt P43354); test: Modulation of full length human Nurr1 expressed in PC12 cells co-transfected with RXRalpha and luciferase reporter plasmid harboring NBRE response element assessed as increase in luciferase activity incubated for 18 hrs by luciferase reporter-gene assay; conditions: PC-12, filed as modulator
In short: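 PC12 cells were grown at 37°C and 5% CO2 in […] medium with 15% horse serum and 2.5% FBS. They were transfected with full-length Nurr1 (1 μg) plus full-length RXRα (1 μg) and 3xNBRE- or 3xNurRE-luciferase reporter (6 μg) for 18 h, then replated at 10,000 cells/well for 4 h. Ligand or vehicle (water, ethanol or DMSO) was added in quadruplicate for 18 h. Luminescence was read as fold change over vehicle. Results are mean ± s.e.m., n=4, from 2 independent experiments, analysed by one-way ANOVA against vehicle.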

[12] = molecular target: Nuclear receptor subfamily 4immunitygroup A member 1 (Homo sapiens) (UniProt P22736); test: Modulation of full length human Nur77 expressed in SK-N-BE(2) cells co-transfected with RXRalpha and luciferase reporter plasmid harboring NBRE response element assessed as increase in luciferase activity incubated for 18 by luciferase reporter gene assay; conditions: SKNBE2, filed as modulator, time 18.0 hrs; in short: as §1
[13] = molecular target: Nuclear receptor subfamily 4 group A member 2 (Homo sapiens) (UniProt P43354); test: Modulation of full length human Nurr1 expressed in HEK293T cells co-transfected with luciferase reporter plasmid harboring NurRE response element assessed as increase in luciferase activity incubated for 18 hrs by luciferase reporter-gene assay; conditions: filed as modulator; in short: as §4
[14] = molecular target: Nuclear receptor subfamily 4immunitygroup A member 1 (Homo sapiens) (UniProt P22736); test: Modulation of full length human Nur77 expressed in SK-N-BE(2) cells co-transfected with luciferase reporter plasmid harboring NBRE response element assessed as increase in luciferase activity incubated for 18 by luciferase reporter gene assay; conditions: SKNBE2, filed as modulator, time 18.0 hrs; in short: as §1
[15] = molecular target: Nuclear receptor subfamily 4 group A member 3 (Homo sapiens) (UniProt Q92570); test: Modulation of full length human NOR1 expressed in HEK293 cells co-transfected with luciferase reporter plasmid harboring NurRE response element assessed as increase in luciferase activity incubated for 18 hrs by luciferase reporter gene assay; conditions: filed as modulator; in short: as §2
[16] = molecular target: Nuclear receptor subfamily 4 group A member 2 (Homo sapiens) (UniProt P43354); test: Modulation of full length human Nurr1 expressed in HEK293T cells co-transfected with RXRalpha and luciferase reporter plasmid harboring NBRE response element assessed as increase in luciferase activity incubated for 18 hrs by luciferase reporter-gene assay; conditions: filed as modulator; in short: as §4
[17] = molecular target: Nuclear receptor subfamily 4immunitygroup A member 1 (Homo sapiens) (UniProt P22736); test: Modulation of full length human Nur77 expressed in HEK293 cells co-transfected with luciferase reporter plasmid harboring NurRE response element assessed as increase in luciferase activity incubated for 18 hrs by luciferase reporter gene assay; conditions: filed as modulator; in short: as §1

Measured: Activity

Nuclear receptor subfamily 4 group A member 2 (Homo sapiens), sequence (P43354 whole entry): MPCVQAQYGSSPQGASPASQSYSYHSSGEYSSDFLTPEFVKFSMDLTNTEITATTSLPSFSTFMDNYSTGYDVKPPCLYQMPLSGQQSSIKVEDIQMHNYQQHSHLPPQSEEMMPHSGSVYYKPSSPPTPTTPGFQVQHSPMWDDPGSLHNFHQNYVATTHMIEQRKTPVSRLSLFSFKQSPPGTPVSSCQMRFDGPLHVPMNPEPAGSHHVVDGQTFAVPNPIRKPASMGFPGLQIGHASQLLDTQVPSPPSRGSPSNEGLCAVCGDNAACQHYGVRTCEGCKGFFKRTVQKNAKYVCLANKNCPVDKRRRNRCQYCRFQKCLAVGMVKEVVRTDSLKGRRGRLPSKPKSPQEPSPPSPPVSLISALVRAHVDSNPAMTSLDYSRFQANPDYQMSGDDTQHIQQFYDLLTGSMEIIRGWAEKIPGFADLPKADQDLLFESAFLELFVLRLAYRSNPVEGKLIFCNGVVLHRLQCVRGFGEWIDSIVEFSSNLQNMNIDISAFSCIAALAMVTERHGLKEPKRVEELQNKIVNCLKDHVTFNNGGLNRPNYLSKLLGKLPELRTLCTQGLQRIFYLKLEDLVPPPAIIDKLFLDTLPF
Nuclear receptor subfamily 4immunitygroup A member 1 (Homo sapiens), sequence (P22736 whole entry): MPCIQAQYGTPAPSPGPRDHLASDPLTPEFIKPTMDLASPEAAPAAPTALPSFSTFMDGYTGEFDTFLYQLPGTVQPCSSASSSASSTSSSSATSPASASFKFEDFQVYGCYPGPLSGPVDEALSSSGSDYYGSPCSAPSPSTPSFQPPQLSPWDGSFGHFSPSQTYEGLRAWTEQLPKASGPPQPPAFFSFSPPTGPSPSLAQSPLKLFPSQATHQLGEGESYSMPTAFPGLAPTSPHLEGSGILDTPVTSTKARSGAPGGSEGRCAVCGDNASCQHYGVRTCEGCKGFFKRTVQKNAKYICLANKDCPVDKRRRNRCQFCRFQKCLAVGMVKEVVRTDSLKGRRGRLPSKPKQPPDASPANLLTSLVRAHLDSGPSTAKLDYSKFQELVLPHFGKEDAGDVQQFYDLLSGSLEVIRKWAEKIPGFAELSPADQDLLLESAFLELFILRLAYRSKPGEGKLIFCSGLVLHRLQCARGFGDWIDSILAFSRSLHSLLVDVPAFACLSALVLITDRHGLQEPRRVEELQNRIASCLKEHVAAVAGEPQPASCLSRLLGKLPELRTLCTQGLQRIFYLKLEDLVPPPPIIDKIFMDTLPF
Nuclear receptor subfamily 4 group A member 3 (Homo sapiens), sequence (Q92570 whole entry): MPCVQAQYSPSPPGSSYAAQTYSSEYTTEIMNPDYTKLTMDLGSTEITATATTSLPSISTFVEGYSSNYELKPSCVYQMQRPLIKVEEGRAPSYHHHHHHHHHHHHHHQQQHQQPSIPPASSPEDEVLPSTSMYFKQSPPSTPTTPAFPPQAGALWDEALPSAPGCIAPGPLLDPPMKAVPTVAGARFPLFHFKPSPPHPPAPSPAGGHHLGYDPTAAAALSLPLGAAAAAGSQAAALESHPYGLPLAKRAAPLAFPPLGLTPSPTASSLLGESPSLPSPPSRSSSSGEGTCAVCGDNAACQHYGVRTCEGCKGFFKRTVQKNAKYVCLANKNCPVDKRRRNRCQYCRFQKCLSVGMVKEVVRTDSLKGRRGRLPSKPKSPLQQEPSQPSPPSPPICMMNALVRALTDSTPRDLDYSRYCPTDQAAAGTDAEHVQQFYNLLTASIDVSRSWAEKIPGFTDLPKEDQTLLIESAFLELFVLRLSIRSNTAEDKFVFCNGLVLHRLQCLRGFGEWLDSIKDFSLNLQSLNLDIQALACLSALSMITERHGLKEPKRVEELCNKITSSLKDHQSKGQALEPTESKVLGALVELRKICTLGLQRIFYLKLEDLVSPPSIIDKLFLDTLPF

CCN(CC)Cc1cc(Nc2ccnc3cc(Cl)ccc23)ccc1O [AMODIAQUINE]
active: [1] Dose-Dependent Effect | [2] Dose-Dependent Effect | [3] Dose-Dependent Effect | [4] Dose-Dependent Effect | [5] Dose-Dependent Effect | [6] Dose-Dependent Effect | [7] Dose-Dependent Effect | [8] Dose-Dependent Effect | [9] Dose-Dependent Effect | [10] Dose-Dependent Effect | [11] Dose-Dependent Effect | [12] Dose-Dependent Effect | [13] Dose-Dependent Effect | [14] Dose-Dependent Effect | [15] Dose-Dependent Effect | [16] Dose-Dependent Effect | [17] Dose-Dependent Effect

CCN(CC)CCCC(C)Nc1ccnc2cc(Cl)ccc12 (stereo unspecified) [CHLOROQUINE]
active: [1] Dose-Dependent Effect | [2] Dose-Dependent Effect | [3] Dose-Dependent Effect | [4] Dose-Dependent Effect | [5] Dose-Dependent Effect | [6] Dose-Dependent Effect | [7] Dose-Dependent Effect | [8] Dose-Dependent Effect | [9] Dose-Dependent Effect | [10] Dose-Dependent Effect | [11] Dose-Dependent Effect | [12] Dose-Dependent Effect | [13] Dose-Dependent Effect | [14] Dose-Dependent Effect | [15] Dose-Dependent Effect | [16] Dose-Dependent Effect | [17] Dose-Dependent Effect

CCCCCCCC(=O)c1c(O)cc(O)cc1CC(=O)OCC [CYTOSPORONE B]
active: [1] Dose-Dependent Effect | [2] Dose-Dependent Effect | [3] Dose-Dependent Effect | [4] Dose-Dependent Effect | [5] Dose-Dependent Effect | [6] Dose-Dependent Effect | [7] Dose-Dependent Effect | [8] Dose-Dependent Effect | [9] Dose-Dependent Effect | [10] Dose-Dependent Effect | [11] Dose-Dependent Effect | [12] Dose-Dependent Effect | [13] Dose-Dependent Effect | [14] Dose-Dependent Effect | [15] Dose-Dependent Effect | [16] Dose-Dependent Effect | [17] Dose-Dependent Effect

— ChEMBL document CHEMBL5030505, “Assessment of NR4A Ligands That Directly Bind and Modulate the Orphan Nuclear Receptor Nurr1” (J Med Chem, 2020)
